Broadly, the pA2 is the negative logarithm of the molar antagonist concentration that doubles the agonist concentration needed for the same response. The low end stands for lower antagonist potency, the high end for higher antagonist potency.

Assay [1] concerns the target 5-hydroxytryptamine receptor 2A (Rattus norvegicus) (UniProt P14842). As to the kind of experiment: Effectiveness in blocking 5-HT2A receptor-mediated contractions of rat tail artery. Format: functional, tissue-based. Summed up: (§1)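 Endothelium-denuded rat ventral caudal artery segments (4–5 mm), isometric, resting force 5 mN. Segments were primed once with 5-HT 1 μM during 120 min equilibration. Prazosin 30 nM and cocaine 6 μM were present throughout. Two cumulative 5-HT curves were run 60 min apart, the second after 30–60 min with antagonist. pKP by Marano–Kaumann; pA2 by Schild or as apparent pA2. Mean ± SEM, n segments, ≥2 animals.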

The nature of assay [2]: Specificity towards 5-HT2A receptor to that of alpha-1 adrenoceptor. It counts as functional.
Assay [3] addresses T1, Adrenergic receptor alpha-1 (Rattus norvegicus, UniProt P15823+P23944+P43140).
T1 sequence (P15823 whole entry): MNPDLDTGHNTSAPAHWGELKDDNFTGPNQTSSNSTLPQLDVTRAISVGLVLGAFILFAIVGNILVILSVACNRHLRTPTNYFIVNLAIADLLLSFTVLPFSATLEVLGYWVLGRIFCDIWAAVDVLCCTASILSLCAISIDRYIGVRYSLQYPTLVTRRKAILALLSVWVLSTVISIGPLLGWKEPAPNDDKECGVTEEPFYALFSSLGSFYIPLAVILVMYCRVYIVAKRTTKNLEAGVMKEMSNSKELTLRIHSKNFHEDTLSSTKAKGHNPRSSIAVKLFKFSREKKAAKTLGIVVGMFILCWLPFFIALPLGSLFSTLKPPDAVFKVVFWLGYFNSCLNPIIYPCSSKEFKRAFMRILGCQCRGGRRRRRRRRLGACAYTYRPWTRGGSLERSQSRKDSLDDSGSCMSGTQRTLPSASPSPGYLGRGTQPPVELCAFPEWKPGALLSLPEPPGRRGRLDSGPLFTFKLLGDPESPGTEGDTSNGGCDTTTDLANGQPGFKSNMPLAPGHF
T1 sequence (P23944 whole entry): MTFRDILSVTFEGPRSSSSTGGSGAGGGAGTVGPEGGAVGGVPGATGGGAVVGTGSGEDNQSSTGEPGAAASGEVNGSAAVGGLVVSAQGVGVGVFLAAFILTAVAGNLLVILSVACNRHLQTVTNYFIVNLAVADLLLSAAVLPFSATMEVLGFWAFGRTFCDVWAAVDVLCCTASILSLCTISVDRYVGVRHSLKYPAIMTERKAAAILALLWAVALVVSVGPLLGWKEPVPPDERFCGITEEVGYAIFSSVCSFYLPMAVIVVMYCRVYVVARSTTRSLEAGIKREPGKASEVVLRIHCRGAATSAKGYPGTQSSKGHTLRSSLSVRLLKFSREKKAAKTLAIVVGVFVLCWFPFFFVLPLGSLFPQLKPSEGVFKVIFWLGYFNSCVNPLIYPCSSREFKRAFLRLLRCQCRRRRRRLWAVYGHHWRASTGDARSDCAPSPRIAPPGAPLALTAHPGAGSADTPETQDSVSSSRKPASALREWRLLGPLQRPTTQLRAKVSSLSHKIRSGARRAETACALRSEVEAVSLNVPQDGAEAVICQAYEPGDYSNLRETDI
T1 sequence (P43140 whole entry): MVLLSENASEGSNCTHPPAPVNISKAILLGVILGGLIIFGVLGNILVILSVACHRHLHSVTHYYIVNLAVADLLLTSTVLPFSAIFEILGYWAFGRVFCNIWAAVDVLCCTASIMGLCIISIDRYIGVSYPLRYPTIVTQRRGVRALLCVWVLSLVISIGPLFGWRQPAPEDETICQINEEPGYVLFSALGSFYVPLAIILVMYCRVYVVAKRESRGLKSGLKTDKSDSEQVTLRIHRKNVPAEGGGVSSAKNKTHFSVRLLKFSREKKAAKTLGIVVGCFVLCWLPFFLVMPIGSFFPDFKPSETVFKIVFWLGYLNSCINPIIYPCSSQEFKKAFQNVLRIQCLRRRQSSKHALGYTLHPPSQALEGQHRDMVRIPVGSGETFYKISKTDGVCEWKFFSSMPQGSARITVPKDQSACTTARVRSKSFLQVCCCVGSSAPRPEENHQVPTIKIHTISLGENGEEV
As to the kind of experiment: Ability to block alpha-1 adrenergic receptor-mediated contractions of rat aorta. Format: functional. The procedure, abridged:
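Endothelium-denuded rat thoracic aorta rings (4–6 mm) in modified Krebs-Henseleit, 37 °C, 95% O2/5% CO2, with (R,S)-propranolol 1 μM. Resting force 20 mN. During 140 min equilibration, rings were stimulated twice with (R)-phenylephrine 100 nM. Two cumulative phenylephrine contraction curves were run, without and then with antagonist added 30 min before.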

The target of assay [4] is 5-hydroxytryptamine receptor 2A (Rattus norvegicus, UniProt P14842). As to the kind of experiment: Blocking 5-HT2A receptor-mediated contractions of rat tail artery. It counts as functional, tissue-based. To be noted: read-out: pA2 (converted). Summed up: as §1
Sequence of 5-hydroxytryptamine receptor 2A (P14842 whole entry): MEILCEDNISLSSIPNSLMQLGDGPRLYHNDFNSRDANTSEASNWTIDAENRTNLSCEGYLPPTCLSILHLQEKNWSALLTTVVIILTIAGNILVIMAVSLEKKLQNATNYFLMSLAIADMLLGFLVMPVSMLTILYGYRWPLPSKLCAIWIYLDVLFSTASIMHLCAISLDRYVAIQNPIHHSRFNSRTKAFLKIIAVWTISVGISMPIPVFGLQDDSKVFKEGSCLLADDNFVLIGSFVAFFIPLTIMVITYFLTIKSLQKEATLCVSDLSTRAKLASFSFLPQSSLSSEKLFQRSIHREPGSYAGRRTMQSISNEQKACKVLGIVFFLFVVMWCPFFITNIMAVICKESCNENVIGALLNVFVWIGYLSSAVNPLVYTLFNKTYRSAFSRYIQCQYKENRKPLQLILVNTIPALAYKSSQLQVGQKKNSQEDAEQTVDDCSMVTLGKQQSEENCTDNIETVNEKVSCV

Sequence of 5-hydroxytryptamine receptor 2A (Rattus norvegicus) (P14842 whole entry): as above

As to `CN1C[C@H](COC(=O)C2CCCCCC2)C[C@@H]2c3cccc4[nH]cc(c34)C[C@H]21.O=C(O)/C=C\C(=O)O`, in assay [1], the pKp was 7.1. For the same compound, the Specificity in assay [2] was determined as 174. The same compound registered a pA2 in assay [3] of 4.86.

Consider `CN1CC(COC(=O)C2CCCC2)=C[C@@H]2c3cccc4[nH]cc(c34)C[C@H]21.O=C(O)/C=C\C(=O)O`, for which the Kb in assay [4] is 49 nM. The same compound returned a Specificity in assay [2] of 21. The compound further had a pA2 in assay [3] of 5.99.

Consider `CC(C)n1cc2c3c(cccc31)[C@H]1C=C(COC(=O)C3CCC3)CN(C)[C@@H]1C2.O=C(O)/C=C\C(=O)O`, for which, in assay [4], the Kb was 9.33 nM. In addition, the Specificity in assay [2] amounted to 2180. In assay [3], this compound returned a pA2 of 4.69.

On to `CO[C@H]1CC[C@H](C(=O)OCC2=C[C@@H]3c4cccc5[nH]cc(c45)C[C@H]3N(C)C2)CC1.O=C(O)/C=C\C(=O)O`, for which, in assay [4], the Kb is 57.5 nM. In assay [2], this compound returned a Specificity of 17. In addition, in assay [3], the pA2 worked out at 6.

Regarding `CC(C)n1cc2c3c(cccc31)[C@H]1C[C@@H](COC(=O)C3CCC3)CN(C)[C@@H]1C2.O=C(O)/C=C\C(=O)O`, in assay [4], the Kb was 8.71 nM. In assay [2], this compound gave a Specificity of 2950. In assay [3], this compound returned a pA2 of 4.59.

Consider `CC(C)n1cc2c3c(cccc31)C1=C[C@@H](COC(=O)C3CCCCC3)CN(C)[C@@H]1C2.O=C(O)/C=C\C(=O)O`, for which, in assay [4], the Kb was 12 nM. This compound registered a Specificity in assay [2] of 1410. In assay [3], this compound returned a pA2 of 4.77.

As for `CC(C)n1cc2c3c(cccc31)C1=C[C@@H](COC(=O)C3CC3)CN(C)[C@@H]1C2.O=C(O)/C=C\C(=O)O`, in assay [4], the Kb was 1.82 nM. The Specificity in assay [2] came to 4570. Besides, the pA2 in assay [3] turned out to be 5.08.

For the compound `CN1CC(COC(=O)C2CCCCCC2)=C[C@@H]2c3cccc4[nH]cc(c34)C[C@H]21.O=C(O)/C=C\C(=O)O`, the Kb in assay [4] was 10.7 nM. In addition, the Specificity in assay [2] amounted to 832. In assay [3], the pA2 came out at 5.05.

In assay [1], `CN1C[C@H](COC(=O)C2CC2)C[C@@H]2c3cccc4[nH]cc(c34)C[C@H]21.O=C(O)/C=C\C(=O)O` returned a pKp of 7.67. This compound displayed a Specificity in assay [2] of 3. In assay [3], the pA2 turned out to be 7.2.

Regarding `CO[C@H]1CC[C@H](C(=O)OCC2=C[C@@H]3c4cccc5c4c(cn5C(C)C)C[C@H]3N(C)C2)CC1.O=C(O)/C=C\C(=O)O`, in assay [4], the Kb was 7.41 nM. Besides, in assay [2], the Specificity turned out to be 2880. For the same compound, the pA2 in assay [3] is given as 4.67.

For `CN1C[C@H](COC(=O)C2CCC2)C[C@@H]2c3cccc4[nH]cc(c34)C[C@H]21.O=C(O)/C=C\C(=O)O`, the pKp in assay [1] came to 7.3. Also, the Specificity in assay [2] was found to be 5. In addition, the pA2 in assay [3] is recorded as 6.59.

As to `CC(C)n1cc2c3c(cccc31)[C@H]1C=C(COC(=O)C3CCCCC3)CN(C)[C@@H]1C2.O=C(O)/C=C\C(=O)O`, the Kb in assay [4] is 15.8 nM. For the same compound, the Specificity in assay [2] was found to be 1410. This compound registered a pA2 in assay [3] of 4.65.

As for `CC(C)n1cc2c3c(cccc31)C1=C[C@@H](COC(=O)C3CCC3)CN(C)[C@@H]1C2.O=C(O)/C=C\C(=O)O`, the Kb in assay [4] was 6.03 nM. This compound also had a Specificity in assay [2] of 2950. Besides, in assay [3], the pA2 came to 4.75.

Take `CN1CC(COC(=O)C2CCCCC2)=C[C@@H]2c3cccc4[nH]cc(c34)C[C@H]21.O=C(O)/C=C\C(=O)O`: the Kb in assay [4] was 39.8 nM. In assay [2], this compound gave a Specificity of 32. This compound also returned a pA2 in assay [3] of 5.89.

For the compound `CC(C)n1cc2c3c(cccc31)[C@H]1C[C@@H](COC(=O)C3CCCCC3)CN(C)[C@@H]1C2.O=C(O)/C=C\C(=O)O`, the Kb in assay [4] is 72.4 nM. The compound further came in with a Specificity in assay [2] of 355. The pA2 in assay [3] worked out at 4.59.

On to `CC(C)n1cc2c3c(cccc31)[C@H]1C[C@@H](C)CN(C)[C@@H]1C2.O=C(O)/C=C\C(=O)O`, for which, in assay [4], the Kb is 3.16 nM. The same compound displayed a Specificity in assay [2] of 63. The pA2 in assay [3] worked out at 6.7.

On to `CC(C)n1cc2c3c(cccc31)[C@H]1C[C@@H](COC(=O)C3CCCCCC3)CN(C)[C@@H]1C2.O=C(O)/C=C\C(=O)O`, for which the Kb in assay [4] is 89.1 nM. In assay [2], the Specificity was 186. In addition, in assay [3], the pA2 was determined as 4.78.

As to `COC1CCC(C(=O)OCC2=C[C@@H]3c4cccc5[nH]cc(c45)C[C@H]3N(C)C2)CC1.O=C(O)/C=C\C(=O)O` (stereo partly specified), in assay [4], the Kb is 47.9 nM. In addition, in assay [2], the Specificity was 12. In assay [3], the pA2 stood at 6.32.

In the case of `COC1CCC(C(=O)OCC2=C[C@@H]3c4cccc5c4c(cn5C(C)C)C[C@H]3N(C)C2)CC1.O=C(O)/C=C\C(=O)O` (stereo partly specified), the Kb in assay [4] was 11.5 nM. The Specificity in assay [2] was 1260. The pA2 in assay [3] worked out at 4.84.

`CC(C)n1cc2c3c(cccc31)[C@H]1C=C(COC(=O)C3CCCCCC3)CN(C)[C@@H]1C2.O=C(O)/C=C\C(=O)O`: the Kb in assay [4] is 17 nM. Further, in assay [2], the Specificity is over 1860. For the same compound, the pA2 in assay [3] is under 4.5.

Regarding `CC(C)n1cc2c3c(cccc31)[C@H]1C[C@@H](COC(=O)C3CCCC3)CN(C)[C@@H]1C2.O=C(O)/C=C\C(=O)O`, the Kb in assay [4] is 22.4 nM. Also, in assay [2], the Specificity came to 933. This compound also returned a pA2 in assay [3] of 4.68.

On to `CC1=C[C@@H]2c3cccc4c3c(cn4C(C)C)C[C@H]2N(C)C1.O=C(O)/C=C\C(=O)O`, for which the Kb in assay [4] is 1.45 nM. In assay [2], this compound yielded a Specificity of 316. This compound showed a pA2 in assay [3] of 6.34.

In assay [1], `CN1C[C@H](COC(=O)C2CCCC2)C[C@@H]2c3cccc4[nH]cc(c34)C[C@H]21.O=C(O)/C=C\C(=O)O` yielded a pKp of 7.5. The compound further returned a Specificity in assay [2] of 35. In assay [3], this compound showed a pA2 of 5.95.

`CN1C[C@H](COC(=O)C2CCCCC2)C[C@@H]2c3cccc4[nH]cc(c34)C[C@H]21.O=C(O)/C=C\C(=O)O` came in with a pKp in assay [1] of 7.34. The same compound returned a Specificity in assay [2] of 52. Also, the pA2 in assay [3] is reported as 5.62.

For `CC(C)n1cc2c3c(cccc31)[C@H]1C=C(COC(=O)C3CCCC3)CN(C)[C@@H]1C2.O=C(O)/C=C\C(=O)O`, the Kb in assay [4] is 8.91 nM. In assay [2], the Specificity turned out to be 1440. The pA2 in assay [3] came out at 4.89.

In the case of `CC(C)n1cc2c3c(cccc31)C1=C[C@@H](COC(=O)C3CCCC3)CN(C)[C@@H]1C2.O=C(O)/C=C\C(=O)O`, the Kb in assay [4] is 5.62 nM. In assay [2], this compound returned a Specificity of 4790. In assay [3], this compound came in with a pA2 of 4.57.

As for `CN1CC(COC(=O)C2CCC2)=C[C@@H]2c3cccc4[nH]cc(c34)C[C@H]21.O=C(O)/C=C\C(=O)O`, in assay [4], the Kb is 77.6 nM. In assay [2], this compound displayed a Specificity of 5. The same compound showed a pA2 in assay [3] of 6.42.

(Values after ChEMBL document CHEMBL1132168, “Cycloalkanecarboxylic esters derived from lysergol, dihydrolysergol-I, and elymoclavine as partial agonists and antagonists at rat 5-HT2A receptors: pharmacological evidence that the indolo[4,3-fg]quinoline system of the ergolines is responsible for high 5-HT2A receptor affinity” (J Med Chem, 1999).)
